Laboratory results as given in ChEMBL document CHEMBL2057080, “Synthesis, biological evaluation, and structure-activity relationships of a novel class of apurinic/apyrimidinic endonuclease 1 inhibitors” (J Med Chem, 2012).
Active and inactive are the calls of the source. The calls are words filed in the database; no cut-off is given here.

Key:
[1] = molecular target: T1, DNA repair nuclease/redox regulator APEX1 (Homo sapiens, UniProt P27695); assay: Inhibition of human recombinant APE1 at 57 uM after 15 mins by fluorescence based HTS assay
In short: (§1)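 APE1 inhibition was measured in the fluorescence-based qHTS format at up to 57 µM. IC50 is the average of three separate experiments.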

[2] = molecular target: T1, DNA repair nuclease/redox regulator APEX1; assay: Inhibition of APE1 in human HeLa cells assessed as accumulation of genomic AP sites […] after 24 hrs by aldehyde reactive probe-based assay relative to control; assay type: cell-based
In short: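 HeLa cells at 80% confluency were exposed for 24 h at 37 °C to DMSO, 275 µM MMS, or 7.5 µM inhibitor, each alone, or to 275 µM MMS plus 7.5 µM inhibitor. Genomic DNA was isolated and adjusted to 100 ng/µL. 10 µL was labelled with aldehyde reactive probe (biotin-hydrazide reagent) and AP sites were quantified by kit. Samples ran in triplicate and were compared with a Student's t test.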

[3] = molecular target: T1, DNA repair nuclease/redox regulator APEX1; assay: Inhibition of human recombinant APE1 after 15 mins by fluorescence based HTS assay; in short: as §1
[4] = molecular target: T1, DNA repair nuclease/redox regulator APEX1; assay: Inhibition of recombinant APE1 using […]-5'-AP-DNA as substrate incubated for 15 mins prior to substrate addition measured after 5 mins by PAGE analysis
[5] = molecular target: T1, DNA repair nuclease/redox regulator APEX1; assay: Inhibition of APE1 in human HeLa whole cell extract using […]-5'-AP-DNA as substrate assessed as activity remaining at 100 uM incubated for 15 mins prior to substrate addition measured after 5 mins by PAGE analysis relative to control
In short: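 HeLa whole cell extract (300 ng; KCl-extracted hypotonic lysate) was preincubated with inhibitor for 15 min at room temperature, at 100 µM or at 0–100 µM. Then 0.5 pmol 32P AP-DNA was added for 5 min at 37 °C. Samples were run on denaturing PAGE, and incision is reported relative to the no-inhibitor control, from three independent measurements.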

T1 sequence (P27695 whole entry): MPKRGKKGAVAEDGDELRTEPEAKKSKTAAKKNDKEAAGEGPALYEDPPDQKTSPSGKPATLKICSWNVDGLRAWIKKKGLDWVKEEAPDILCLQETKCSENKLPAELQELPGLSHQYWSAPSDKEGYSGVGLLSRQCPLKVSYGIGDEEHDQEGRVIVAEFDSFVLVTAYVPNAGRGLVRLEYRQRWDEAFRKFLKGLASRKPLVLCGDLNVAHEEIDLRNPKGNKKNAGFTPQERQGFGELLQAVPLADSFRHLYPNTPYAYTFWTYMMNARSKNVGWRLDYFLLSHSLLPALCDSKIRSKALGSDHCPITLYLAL

Structure (SMILES) | inhibition [1] [%] | IC50 [3] [µM] | also measured
CC(=O)Nc1sc2c(c1-c1nc3ccccc3s1)CCN(C(C)=O)C2 | 59 | – | –
COS(C)(=O)=O | – | – | inhibition [2]: Active
c1ccc2sc(-c3csc4c3CCNC4)nc2c1 | – | 25.2 | –
CC(=O)Nc1sc2c(c1-c1nc3ccccc3s1)CNCC2 | 31 | – | –
CC(C)N1CCc2c(sc(NC(=O)Cc3ccccc3)c2-c2nc3ccccc3s2)C1 | 53 | – | –
CC(=O)Nc1sc2cnccc2c1-c1nc2ccccc2s1 | – | > 57 | –
O=C(O)c1sc2c(c1-c1nc3ccccc3s1)CCNC2 | – | > 57 | –
CC(C)N1CCc2c(sc(NC(=O)c3ccccc3)c2-c2nc3ccccc3s2)C1 | 57 | – | –
O=C(CCc1ccccc1)Nc1sc2c(c1-c1nc3ccccc3s1)CCNC2 | – | > 57 | –
COC(=O)Nc1sc2c(c1-c1nc3ccccc3s1)CCNC2 | – | 11.1 | –
CC(=O)Nc1sc2c(c1-c1nccs1)CCNC2 | 55 | – | –
COC(=O)c1sc2c(c1-c1nc3ccccc3s1)CCNC2 | – | > 57 | –
CC(=O)Nc1sc2c(c1-c1csc3ccccc13)CCNC2 | – | > 57 | –
O=C(O)c1cc2cccc([N+](=O)[O-])c2[nH]1 | 40 | – | –
CC(C)N1CCc2c(sc(NC(=O)C3CCCCC3)c2-c2nc3ccccc3s2)C1 | – | 8.3 | –
CC(=O)Nc1sc2c(c1-c1nc3ccccc3s1)CCS(=O)(=O)C2 | 29 | – | –
CC(=O)Nc1sc2c(c1-c1nc(-c3ccccc3)cs1)CCN(C(C)C)C2 | – | 2.9 | IC50 [4]: 3 µM; Activity [5]: 15%
CC(=O)Nc1sc2c(c1-c1cc3ccccc3s1)CCNC2 | 23 | – | –
CC(=O)Nc1sc2c(c1-c1nc3ccccc3o1)CCN(C(C)C)C2 | – | 20.4 | IC50 [4]: 13 µM; Activity [5]: 12%
Cc1noc(Nc2sc3c(c2-c2nc4ccccc4s2)CCNC3)n1 | – | 18.2 | –
O=C(Nc1sc2c(c1-c1nc3ccccc3s1)CCNC2)C(F)(F)F | – | 17.6 | –
CC(=O)Nc1sc2c(c1-c1nc3ccccc3s1)CCN(C)C2 | – | 3.8 | IC50 [4]: 5 µM; Activity [5]: 26%
CC(=O)Nc1sc2c(c1-c1nc3ccccc3s1)CCOC2 | 41 | – | –
CC(=O)Nc1sc2c(c1-c1cccs1)CCNC2 | 34 | – | –
C#CCCC(=O)Nc1sc2c(c1-c1nc3ccccc3s1)CCNC2 | – | 12 | –
CC(=O)Nc1sc2c(c1-c1cc3ccccc3o1)CCNC2 | 66 | – | –
CC(=O)Nc1sc2c(c1-c1cccc3ccccc13)CCNC2 | – | > 57 | –

Structure (SMILES) | inhibition [1] [%] | IC50 [3] [µM] | also measured
CC(=O)Nc1sc2c(c1-c1ccccc1)CCNC2 | 42 | – | –
O=C(Nc1sc2c(c1-c1nc3ccccc3s1)CCNC2)C(F)F | – | 3.8 | IC50 [4]: 4 µM; Activity [5]: 38%
CCCCC(=O)Nc1sc2c(c1-c1nc3ccccc3s1)CCN(C(C)C)C2 | – | 9.1 | –
CC(C)N1CCc2c(sc(N)c2-c2nc3ccccc3s2)C1 | 40 | – | –
C#CCCC(=O)Nc1sc2c(c1-c1nc3ccccc3s1)CCN(C(C)C)C2 | 57 | – | –
CC(=O)Nc1sc2c(c1C#N)CCN(C(C)C)C2 | 31 | – | –
CC(=O)Nc1sc2c(c1-c1nc3ccccc3s1)CCN(Cc1ccccc1)C2 | 41 | – | –
CC(=O)Nc1sc2c(c1-c1nc3ccccc3s1)CCSC2 | 56 | – | –
CC(=O)Nc1cc2c(s1)CNCC2 | 47 | – | –
CC(=O)Nc1sc2c(c1-c1nc3ccccc3s1)CCCN(C(C)C)C2 | – | 12.9 | IC50 [4]: 14 µM; Activity [5]: 14%
CC(=O)Nc1sc2c(c1-c1ncco1)CCNC2 | 45 | – | –
CC(=O)Nc1sc2c(c1-c1ccco1)CCNC2 | 41 | – | –
CC(=O)Nc1sc2c(c1-c1nc3ccccc3s1)CCN(C(=O)OC(C)(C)C)C2 | – | > 57 | –
CC(=O)Nc1sc2c(c1Br)CCNC2 | 30 | – | –
CC(=O)Nc1sc2c(c1-c1nc3ccccc3s1)CCN(C(C)C)CC2 | – | 17.6 | IC50 [4]: 13 µM; Activity [5]: 1.1%
CC(=O)Nc1sc2c(c1-c1nc3ccccc3s1)CCNC2 | – | 2.9 | IC50 [4]: 5 µM; Activity [5]: 1.4%
CC(=O)Nc1sc2c(c1-c1cc3ccccc3[nH]1)CCNC2 | – | > 57 | –
CC(C)N1CCc2c(sc(NC(=O)C(F)F)c2-c2nc3ccccc3s2)C1 | – | 5.3 | –
CC(=O)Nc1sc2c(c1-c1nc3ccccc3s1)CN(C(C)C)C2 | – | 3.1 | IC50 [4]: 4 µM; Activity [5]: 57%
Cc1nnc(-c2sc3c(c2-c2nc4ccccc4s2)CCNC3)o1 | – | > 57 | –
Cc1nnc(Nc2sc3c(c2-c2nc4ccccc4s2)CCNC3)o1 | – | 19 | –
O=C(Nc1sc2c(c1-c1nc3ccccc3s1)CCNC2)C1CCCC1 | 55 | – | –
CC(=O)Nc1sc2c(c1C(=O)O)CCNC2 | 29 | – | –
Cc1noc(-c2sc3c(c2-c2nc4ccccc4s2)CCNC3)n1 | – | > 57 | –
O=C(Nc1sc2c(c1-c1nc3ccccc3s1)CCNC2)C1CC1 | – | 6 | –
CC(C)(C)C(=O)Nc1sc2c(c1-c1nc3ccccc3s1)CCNC2 | – | > 57 | –
